# According to ChEMBL document CHEMBL4368906 (J Med Chem, 2019):
# pEC50, pKi: −log10 of the molar value. Bridge positions count the residues as written; N and C are the ends. Square brackets hold non-standard residues; d marks the D form. Peptide text beside a SMILES is read from it. NMeF = CN[C@@H](Cc1ccccc1)C(=O)O; NMeK = CN[C@@H](CCCCN)C(=O)O
# How the values were obtained:
# Urotensin-2 receptor [1] = target: T1, Urotensin-2 receptor (Rattus norvegicus, UniProt P49684); assay: Agonist activity at urotensin 2 receptor in Sprague-Dawley rat thoracic aortic ring assessed as induction of contraction relative to KCl-induced contraction
# T1 sequence (P49684 whole entry): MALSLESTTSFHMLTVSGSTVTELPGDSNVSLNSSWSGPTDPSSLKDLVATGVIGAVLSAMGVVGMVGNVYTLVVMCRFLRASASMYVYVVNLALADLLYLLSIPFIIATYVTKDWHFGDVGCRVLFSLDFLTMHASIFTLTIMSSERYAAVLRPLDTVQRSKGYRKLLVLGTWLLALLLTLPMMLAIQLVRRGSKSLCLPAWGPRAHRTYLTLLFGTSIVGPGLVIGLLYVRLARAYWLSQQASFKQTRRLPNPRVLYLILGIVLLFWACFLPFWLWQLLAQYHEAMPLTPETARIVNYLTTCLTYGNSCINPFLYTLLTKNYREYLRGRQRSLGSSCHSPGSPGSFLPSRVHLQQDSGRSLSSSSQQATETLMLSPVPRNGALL
# How it was run: (§1)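 Male Sprague-Dawley rats, 250-300 g. Aortic rings were held in a 5-mL organ bath of oxygenated Krebs-Henseleit buffer. Each vessel was first challenged with KCl, 40 mM final in the bath. Peptides were added cumulatively from 10−11 to 10−5 M. Each contraction was taken as a percentage of the KCl response, divided by the response to hU-II (10−7 M).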
# Urotensin-2 receptor [2] = target: T2, Urotensin-2 receptor (Homo sapiens, UniProt Q9UKP6); assay: Displacement of [125I]-URP or human [125I[-urotensin-2 from human urotensin 2 receptor expressed in HEK293 or CHOK1 cells after 2 hrs by gamma-counting assay; assay type: cell-based
# T2 sequence (Q9UKP6 whole entry): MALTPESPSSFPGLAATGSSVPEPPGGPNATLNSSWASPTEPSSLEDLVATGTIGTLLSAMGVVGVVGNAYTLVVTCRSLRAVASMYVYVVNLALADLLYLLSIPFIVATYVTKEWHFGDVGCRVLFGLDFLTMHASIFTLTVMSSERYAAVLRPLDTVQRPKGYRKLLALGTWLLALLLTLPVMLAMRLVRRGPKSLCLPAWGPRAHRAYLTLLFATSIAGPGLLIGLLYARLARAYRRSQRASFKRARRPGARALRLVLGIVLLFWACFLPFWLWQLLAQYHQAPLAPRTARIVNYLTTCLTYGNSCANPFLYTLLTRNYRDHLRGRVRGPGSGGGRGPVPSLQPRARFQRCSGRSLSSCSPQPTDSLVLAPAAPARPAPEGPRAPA
# [3] = target: T3, Urotensin-2 receptor (Rattus norvegicus) (UniProt P49684); assay: Agonist activity at urotensin 2 receptor in Sprague-Dawley rat thoracic aortic ring assessed as induction of contraction relative to urotensin-2; how it was run: as §1
# T3 sequence (whole entry): T1 sequence (P49684 whole entry)
# Urotensin-2 receptor [4] = target: T2, Urotensin-2 receptor; assay: Agonist activity at urotensin 2 receptor (unknown origin) expressed in HEK293 cells co-expressing Gq-polycistronic BRET biosensor assessed as induction of Gq activation measured for 5 mins by luminescence detection based BRET assay; assay type: cell-based
# [5] = target: T3, Urotensin-2 receptor (Rattus norvegicus); assay: Agonist activity at urotensin 2 receptor in Sprague-Dawley rat thoracic aortic ring assessed as induction of contraction at 10 uM relative to KCl-induced contraction; how it was run: as §1
Structure (SMILES),pEC50 (Urotensin-2 receptor [1]),pKi (Urotensin-2 receptor [2]),Emax [3],pEC50 (Urotensin-2 receptor [4]),Activity [5]
CC(C)[C@H](NC(=O)[C@@H]1CSSC[C@H](N(C)C(=O)[C@H](CC(=O)O)NC(=O)[C@@H]2CCCN2C(=O)[C@@H](NC(=O)[C@@H](N)CCC(=O)O)[C@@H](C)O)C(=O)N[C@@H](Cc2ccccc2)C(=O)N[C@@H](Cc2c[nH]c3ccccc23)C(=O)N[C@@H](CCCCN)C(=O)N[C@@H](Cc2ccc(O)cc2)C(=O)N1)C(=O)O,8.01,7.31,112%,–,–
CC(C)[C@H](NC(=O)[C@@H]1CSSC[C@H](NC(=O)[C@@H](N)CC(=O)O)C(=O)N[C@@H](Cc2ccccc2)C(=O)N[C@@H](Cc2c[nH]c3ccccc23)C(=O)N(C)[C@@H](CCCCN)C(=O)N[C@@H](Cc2ccc(O)cc2)C(=O)N1)C(=O)O (H-DCFW[NMeK]YCV-OH; disulfide 2-7),–,< 5.00,–,–,42%
CC(C)[C@H](NC(=O)[C@@H]1CSSC[C@H](NC(=O)[C@@H](N)CC(=O)O)C(=O)N(C)[C@@H](Cc2ccccc2)C(=O)N[C@@H](Cc2c[nH]c3ccccc23)C(=O)N[C@@H](CCCCN)C(=O)N[C@@H](Cc2ccc(O)cc2)C(=O)N1)C(=O)O (H-DC[NMeF]WKYCV-OH; disulfide 2-7),6.27,6.64,98%,7.73,–
CC(C)[C@H](NC(=O)[C@@H]1CSSC[C@H](NC(=O)[C@H](CC(=O)O)NC(=O)[C@@H]2CCCN2C(=O)[C@@H](NC(=O)[C@@H](N)CCC(=O)O)[C@@H](C)O)C(=O)N[C@@H](Cc2ccccc2)C(=O)N[C@@H](Cc2c[nH]c3ccccc23)C(=O)N(C)[C@@H](CCCCN)C(=O)N[C@@H](Cc2ccc(O)cc2)C(=O)N1)C(=O)O,–,5.68,–,–,72%
CC(C)[C@H](NC(=O)[C@@H]1CSSC[C@H](NC(=O)[C@H](CC(=O)O)NC(=O)[C@@H]2CCCN2C(=O)[C@@H](NC(=O)[C@@H](N)CCC(=O)O)[C@@H](C)O)C(=O)N[C@@H](Cc2ccccc2)C(=O)N[C@@H](Cc2c[nH]c3ccccc23)C(=O)N[C@@H](CCCCN)C(=O)N(C)[C@@H](Cc2ccc(O)cc2)C(=O)N1)C(=O)O,–,5.67,–,–,71%
CC(C)[C@H](NC(=O)[C@@H]1CSSC[C@H](NC(=O)[C@H](CC(=O)O)NC(=O)[C@@H]2CCCN2C(=O)[C@@H](NC(=O)[C@@H](N)CCC(=O)O)[C@@H](C)O)C(=O)N[C@@H](Cc2ccccc2)C(=O)N[C@@H](Cc2c[nH]c3ccccc23)C(=O)N[C@@H](CCCCN)C(=O)N[C@@H](Cc2ccc(O)cc2)C(=O)N1)C(=O)O [UROTENSIN-II],8.52,–,–,–,–
CC(C)[C@H](NC(=O)[C@@H]1CSSC[C@H](NC(=O)[C@H](C)N)C(=O)N(C)[C@@H](Cc2ccccc2)C(=O)N[C@@H](Cc2c[nH]c3ccccc23)C(=O)N[C@@H](CCCCN)C(=O)N[C@@H](Cc2ccc(O)cc2)C(=O)N1)C(=O)O,–,6.61,–,6.98,51%

# Results, then the compound that gave them:
pEC50 (Urotensin-2 receptor [1]),pKi (Urotensin-2 receptor [2]),Emax [3],pEC50 (Urotensin-2 receptor [4]),Activity [5],Structure (SMILES)
7.08,8.66,35%,7.86,–,CC(C)[C@H](NC(=O)[C@@H]1CSSC[C@H](NC(=O)[C@H](C)N)C(=O)N[C@@H](Cc2ccccc2)C(=O)N(C)[C@@H](Cc2c[nH]c3ccccc23)C(=O)N[C@@H](CCCCN)C(=O)N[C@@H](Cc2ccc(O)cc2)C(=O)N1)C(=O)O
8.11,8.20,116%,8.57,–,CC(C)[C@H](NC(=O)[C@@H]1CSSC[C@H](NC(=O)[C@H](C)N)C(=O)N[C@@H](Cc2ccccc2)C(=O)N[C@@H](Cc2c[nH]c3ccccc23)C(=O)N[C@@H](CCCCN)C(=O)N[C@@H](Cc2ccc(O)cc2)C(=O)N1)C(=O)O
8.24,7.69,97%,8.25,–,CC(C)[C@H](NC(=O)[C@@H]1CSSC[C@H](NC(=O)[C@H](CC(=O)O)NC(=O)[C@@H]2CCCN2C(=O)[C@@H](NC(=O)[C@@H](N)CCC(=O)O)[C@@H](C)O)C(=O)N[C@@H](Cc2ccccc2)C(=O)N(C)[C@@H](Cc2c[nH]c3ccccc23)C(=O)N[C@@H](CCCCN)C(=O)N[C@@H](Cc2ccc(O)cc2)C(=O)N1)C(=O)O
